# Compound activity deposited in PubChem BioAssay by Broad Institute.
# The list is not random: actives were taken first. Their share in the collection is about 2.5%.
# SIRT5 block: SIRT5 desuccinylase inhibitors, primary screen, biochemical, fluorescence imaging, single point, set 5. 330,000 compounds, 1.1% hits. inhibition, % at 15 µM. Purified SirT5, succinyl-peptide AMC, trypsin-coupled fluorescence; in the data active = inhibition above about 15%; inconclusive = no clear call, values can overlap the other calls
# Target sequence (Q9NXA8 whole entry, looked up): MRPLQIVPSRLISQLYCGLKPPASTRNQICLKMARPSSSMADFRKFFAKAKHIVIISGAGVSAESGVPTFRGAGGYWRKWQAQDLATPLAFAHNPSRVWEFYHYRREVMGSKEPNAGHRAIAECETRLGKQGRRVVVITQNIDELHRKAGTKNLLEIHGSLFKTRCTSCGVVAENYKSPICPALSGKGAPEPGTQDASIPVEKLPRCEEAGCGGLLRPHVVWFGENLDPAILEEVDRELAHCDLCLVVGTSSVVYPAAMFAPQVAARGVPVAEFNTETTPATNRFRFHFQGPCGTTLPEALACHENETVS
# miR122 inh: miR-122 Renilla sensor signal increase in Huh7, primary screen, miR-122 inhibitor project, cell-based, single point, plate reader | 340,000 compounds, 0.3% hits | activation (reporter increase), % at 12.5 µM | Huh7 miR-122 Renilla luciferase sensor, 48 h; neutral wells = 0, positive control = 100;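 active = mean replicate activation score at least 90 and every replicate individually at or above 90; inconclusive = only one of the two criteria met; inactive = neither criterion met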;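 also: higher luciferase means less miR-122 activity so hits act as miR-122 inhibitors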
# FGF22 binding: binders of human FGF22 protein, primary screen, FGF22 synaptogenesis inhibitor project, biophysical, thermal shift, single point | 340,000 compounds, 1.5% hits | activity (Tm shift, normalised), % at 9.99 µM | recombinant FGF22 thermal shift, SYPRO orange fluorescence; percent of sucrose octasulfate shift, DMSO zero | AID 651658, 2012;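 active = mean Tm shift, scaled 0 neutral to 100 positive control, at about 1.3% or above, every replicate too, limit read from the data; inconclusive = no clear call, values can overlap the other calls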
# Target sequence (Q9HCT0 whole entry, looked up): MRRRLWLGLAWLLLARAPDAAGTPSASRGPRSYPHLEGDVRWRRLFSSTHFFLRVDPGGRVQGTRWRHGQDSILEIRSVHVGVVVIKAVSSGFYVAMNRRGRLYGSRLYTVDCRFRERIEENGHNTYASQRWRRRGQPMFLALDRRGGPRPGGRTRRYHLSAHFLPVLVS
# S100A4 inh HTS: inhibitors of S100A4-myosin IIA peptide binding, primary screen, biochemical, fluorescence polarization, TAMRA-MyoIIA peptide | Protein S100-A4 (Homo sapiens), P26447 | inhibition, % at 10.7 µM | 360,000 compounds, 0.14% hits | AID 652163, 2013;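 active = mean inhibition of at least 70% across replicates, with every replicate also reaching that level; inconclusive = mean inhibition reaches 70% but some replicates fall short; inactive = mean inhibition below 70%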
# Target sequence (P26447 whole entry, looked up): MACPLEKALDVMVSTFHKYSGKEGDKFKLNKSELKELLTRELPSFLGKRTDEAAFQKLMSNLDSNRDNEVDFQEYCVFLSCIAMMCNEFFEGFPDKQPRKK
#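 Assay system: human S100A4 monomer with TAMRA-labelled myosin IIA peptide / Buffer or medium: Calcium-containing HEPES buffer, pH 7.2 / Reagent: TAMRA-labelled myosin IIA heavy-chain peptide probe, 5 nM / Compound: one dose per compound / Timing: polarization read 5 min after assay mix addition, stable 5–60 min / Benchmarks: neutral control DMSO, positive control TFP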
# E-sel inducer: E-selectin induction in HUVECs, primary screen, imaging, HUVEC, immunofluorescence imaging, single point; P16581; normalized: neutral wells 0, TNF-alpha wells 100; activation, % at 7.58 µM; 260,000 compounds, 0.37% hits;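 active = mean E-selectin-positive cell signal at least 10% of the positive control, reached in at least 60% of replicates, without over 20% cell loss; inconclusive = no rule given, readout overlaps actives, possibly toxicity-flagged; inactive = the rest, including those meeting only one limit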
#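 Test system: HUVEC | Signal: Immunofluorescence imaging | Read-out: Percent E-selectin-positive cells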
# A number is an active result; 0 = inactive; ? = inconclusive; - = no result shown.
SMILES,SIRT5 block,miR122 inh,FGF22 binding,S100A4 inh HTS,E-sel inducer
O=C(NCC[C@H]1CC[C@@H](NC(=O)C2CC2)[C@@H](CO)O1)Nc1ccc(Cl)cc1,0,-,0,0,0
Cn1cnc(S(=O)(=O)N2[C@@H]3CNC[C@H]2C3c2ccc(-c3ccccc3)cc2)c1 (stereo not given in full),0,-,-,0,0
C[C@@H]1CN([C@H](C)CO)C(=O)c2cc(NS(=O)(=O)c3cn(C)cn3)ccc2O[C@H]1CN(C)C(=O)NC1CCCCC1,0,0,0,0,0
CN1CCN(C(=O)C[C@H]2CC[C@@H]3[C@H](COC[C@@H](O)CN3Cc3ccc4c(c3)OCO4)O2)CC1,0,0,0,0,0
Cc1cc(OCc2nc(-c3cccnc3)no2)c(C)cc1Br,-,0,-,-,-
O=S(c1ccccc1O)S(=O)c1ccccc1O (stereo not given),25.8,0,0,0,-
Cc1ccc(S(=O)(=O)N(C)C[C@@H]2Oc3c(NC(=O)Nc4ccc5c(c4)OCO5)cccc3C(=O)N([C@H](C)CO)C[C@@H]2C)cc1,15.1,0,0,0,0
COc1ccc(CNC(=O)/C=C/[C@H]2O[C@@H](n3cnc4c(NC(=O)c5ccccc5)ncnc43)[C@H](O)[C@@H]2O)cc1,0,0,0,0,0
COc1ccc(NC(=O)N(C)C[C@H]2Oc3c(NS(=O)(=O)c4cn(C)cn4)cccc3C(=O)N([C@@H](C)CO)C[C@@H]2C)cc1,0,0,0,0,39
Cc1cc(C)cc(NC(=O)Cn2nnc(C(=O)NCc3ccc(F)cc3)c2N)c1,16,0,0,0,-
Cc1noc(C)c1S(=O)(=O)N(C)C[C@@H]1OCCCC[C@H](C)Oc2ccc(NC(=O)C3CCCCC3)cc2C(=O)N([C@H](C)CO)C[C@@H]1C,0,0,0,0,0
C[C@H](CO)N1C[C@H](C)[C@@H](CN(C)C(=O)c2ccncc2)OCCCC[C@H](C)Oc2ccc(NC(=O)Cc3ccccc3)cc2C1=O,0,0,0,0,-
C/C=C/c1ccc2c(c1)O[C@H](CN(C)C(=O)Nc1cccc(F)c1)[C@H](C)CN([C@H](C)CO)S2(=O)=O,0,0,0,0,0
Cc1noc(C)c1NC(=O)Nc1ccc2c(c1)CC(=O)N([C@H](C)CO)C[C@H](C)[C@@H](CN(C)C(=O)Nc1ccc(C(F)(F)F)cc1)O2,0,0,0,0,0
Cc1ccc(S(=O)(=O)Nc2ccc3c(c2)CC(=O)N([C@H](C)CO)C[C@@H](C)[C@@H](CN(C)Cc2ccc(C(F)(F)F)cc2)O3)cc1,-,0,-,-,0
CN1[C@H](C(=O)Nc2ccccc2)[C@@H](CO)[C@@H]2Cn3c(ccc(-c4ccccc4)c3=O)[C@@H]21,0,0,0,0,0
CCn1cc(CN2CCc3c([nH]c4ccccc34)C2c2cccc(O)c2)c(C)n1 (stereo not given),0,-,0,0,0
Cc1cccc(CNC(=O)Cn2ccc3cc(S(=O)(=O)N4CCCCCC4)ccc32)c1,0,0,0,0,-
CC1(C)Cc2ccccc2-c2nc3n(c(=O)c21)CCCS3,0,0,0,0,-
CCOc1ccc(N(CC(=O)NCCSc2ccccn2)S(C)(=O)=O)cc1,-,0,-,-,-
COc1ccc(-c2cc(C(F)F)n3ncc(C(=O)Nc4cc(C)on4)c3n2)cc1,0,-,43,0,0
C[C@H]1CN([C@@H](C)CO)C(=O)c2cccc(NC(=O)Nc3ccc4c(c3)OCO4)c2O[C@@H]1CN(C)Cc1ccccc1,0,-,0,0,0
COc1ccc(NS(=O)(=O)c2cccc(Cl)c2)cc1S(=O)(=O)N1CCCCC1,0,438,0,0,-
Cc1ccc(-c2ccc([C@@H]3[C@@H](CO)N4CCCCN(C(=O)Nc5cccc(F)c5)C[C@@H]34)cc2)cc1,17.5,0,0,0,0
C[C@@H]1CN([C@@H](C)CO)C(=O)Cc2cc(NS(=O)(=O)c3ccc(F)cc3)ccc2O[C@@H]1CN(C)Cc1ccc(C(F)(F)F)cc1,18,0,0,0,0
SMILES,SIRT5 block,miR122 inh,FGF22 binding,S100A4 inh HTS,E-sel inducer
Nc1ccccc1C(=O)N=Nc1[nH]c(N)c2ccccc12,17.6,-,0,0,-
O=C(C[C@H]1CC[C@H]2[C@@H](COC[C@H](O)CN2S(=O)(=O)c2ccc(Cl)cc2)O1)NCCN1CCCCC1,0,-,-,0,0
COCC(=O)Nc1ccc2c(c1)C(=O)N(C)C[C@H](OC)[C@H](C)CN(Cc1cc(F)ccc1F)[C@@H](C)CO2,0,-,0,0,0
C[C@H]1CN([C@@H](C)CO)S(=O)(=O)c2ccc(C#CC3CCCCC3)cc2O[C@@H]1CN(C)Cc1cccnc1,18.2,0,0,0,-
Cc1ccc(OCc2nc(-c3ccccn3)no2)c(Br)c1,-,0,-,-,-
Cc1ccc(-c2ccc([C@@H]3[C@H](CO)N4CCCCN(C(=O)Nc5cccc(F)c5)C[C@@H]34)cc2)cc1,0,0,0,0,-
CCOc1ccc(NS(=O)(=O)c2cc(NC(=O)CCC(=O)c3cccs3)ccc2Cl)cc1,0,-,0,0,-
COc1ccc(NS(=O)(=O)c2ccc(N3CCOCC3)c(NC(=O)c3cccc(F)c3)c2)cc1,-,190,-,-,-
O=C1N(Cc2ccccc2)Cc2ccccc2[C@H]2OC(c3ccc(OCCCO)cc3)=N[C@@]12CCS(=O)(=O)c1ccccc1,0,-,0,0,-
CC1CCCC(C)N1/N=C/c1ccc(Cl)cc1 (stereo not given),-,0,-,-,-
COc1cccc(CN2CCN(Cc3[nH]c4ccccc4c3C)CC2CCO)c1 (stereo not given),0,-,43.0,0,-
C[C@@H]1CN([C@@H](C)CO)C(=O)c2cc(NC(=O)c3ccncc3)ccc2O[C@@H](C)CCCCO[C@H]1CN(C)C(=O)c1ccccc1,0,0,-,0,0
CCC(=O)N1CC2(C1)[C@H](c1ccc(-c3ccccc3)cc1)[C@H](CO)N2S(C)(=O)=O,0,-,0,0,0
C[C@@H]1CCCCO[C@H](CN(C)C(=O)C2CCCCC2)[C@@H](C)CN([C@@H](C)CO)C(=O)c2cc(NS(=O)(=O)c3ccc(F)cc3)ccc2O1,17,0,0,0,0
COc1ccc(NC(=S)NNc2ccc(S(=O)(=O)Nc3ccccc3C(=O)O)cc2[N+](=O)[O-])cc1,16.8,-,-,0,-
O=C(NC1Cc2ccccc2C1)[C@@H]1[C@@H](CO)[C@@H]2Cn3c(cccc3=O)[C@H]1N2C(=O)CC1CC1,0,-,0,0,0
O=C(C1CCCC1)N1CC[C@@H]2[C@@H](CO)Nc3ccc(C#Cc4ccc(F)cc4)cc3[C@@H]21,0,-,-,0,0
COc1ccc(N(C(=O)c2cnsn2)C(C(=O)NC2CCCCC2)c2ccncc2)cc1 (stereo not given),0,-,43,0,-
C[C@H]1CN([C@@H](C)CO)C(=O)CCCn2nncc2CO[C@H]1CN(C)S(=O)(=O)c1ccc(F)cc1,0,0,0,0,0
CCCCn1c(NC(=O)c2ccco2)c(S(=O)(=O)c2ccc(C)cc2)c2nc3ccccc3nc21,0,-,0,0,0
